Results reported in article PMC3085808 (Nutrition Research and Practice, 2011).

Legend:
[1] = system: glycosidases from the viscera of the turban shell Turbo cornutus; conditions: cited from earlier work
EAhy926 cells [2] = assay: Cell viability, MTT assay; assay type: cell-based, human
Procedure, shortened: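 EAhy926 cells grown in DMEM with 10% heat-inactivated calf serum, penicillin and streptomycin at 37℃, 5% CO2. Seeded at 1.0 × 10^5 cells/ml, held 16 h, then exposed 24 h to a range of test compound concentrations in 0.1% DMSO. MTT (2 mg/ml stock) added for 4 h; formazan dissolved in DMSO, A540. Viability as % of 0.1% DMSO control; mean ± SD of three determinations.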

EAhy926 cells [3] = assay: Nitric oxide; assay type: cell-based, human; conditions: 24 h, P < 0.05
Procedure, shortened: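 EAhy926 cells at 1.5 × 10^5 cells/well were treated 24 h with a range of test compound concentrations in 0.1% DMSO, with 0.1% DMSO as control. Supernatant nitrite: supernatant mixed 1:1 with Griess reagent (0.1% N-(1-naphthyl)-ethylenediamine, 1% sulfanilamide in 5% phosphoric acid), 10 min at room temperature, A550 against a sodium nitrite standard curve. Mean ± SD of three determinations; one-way ANOVA with Duncan's test, P < 0.05.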

[4] = target: T1, angiotensin I-converting enzyme (ACE) (Oryctolagus cuniculus, UniProt P12822); assay: ACE inhibition pattern by Lineweaver-Burk plots; assay type: biochemical; conditions: substrate HHL
T1 sequence (P12822 34-1310): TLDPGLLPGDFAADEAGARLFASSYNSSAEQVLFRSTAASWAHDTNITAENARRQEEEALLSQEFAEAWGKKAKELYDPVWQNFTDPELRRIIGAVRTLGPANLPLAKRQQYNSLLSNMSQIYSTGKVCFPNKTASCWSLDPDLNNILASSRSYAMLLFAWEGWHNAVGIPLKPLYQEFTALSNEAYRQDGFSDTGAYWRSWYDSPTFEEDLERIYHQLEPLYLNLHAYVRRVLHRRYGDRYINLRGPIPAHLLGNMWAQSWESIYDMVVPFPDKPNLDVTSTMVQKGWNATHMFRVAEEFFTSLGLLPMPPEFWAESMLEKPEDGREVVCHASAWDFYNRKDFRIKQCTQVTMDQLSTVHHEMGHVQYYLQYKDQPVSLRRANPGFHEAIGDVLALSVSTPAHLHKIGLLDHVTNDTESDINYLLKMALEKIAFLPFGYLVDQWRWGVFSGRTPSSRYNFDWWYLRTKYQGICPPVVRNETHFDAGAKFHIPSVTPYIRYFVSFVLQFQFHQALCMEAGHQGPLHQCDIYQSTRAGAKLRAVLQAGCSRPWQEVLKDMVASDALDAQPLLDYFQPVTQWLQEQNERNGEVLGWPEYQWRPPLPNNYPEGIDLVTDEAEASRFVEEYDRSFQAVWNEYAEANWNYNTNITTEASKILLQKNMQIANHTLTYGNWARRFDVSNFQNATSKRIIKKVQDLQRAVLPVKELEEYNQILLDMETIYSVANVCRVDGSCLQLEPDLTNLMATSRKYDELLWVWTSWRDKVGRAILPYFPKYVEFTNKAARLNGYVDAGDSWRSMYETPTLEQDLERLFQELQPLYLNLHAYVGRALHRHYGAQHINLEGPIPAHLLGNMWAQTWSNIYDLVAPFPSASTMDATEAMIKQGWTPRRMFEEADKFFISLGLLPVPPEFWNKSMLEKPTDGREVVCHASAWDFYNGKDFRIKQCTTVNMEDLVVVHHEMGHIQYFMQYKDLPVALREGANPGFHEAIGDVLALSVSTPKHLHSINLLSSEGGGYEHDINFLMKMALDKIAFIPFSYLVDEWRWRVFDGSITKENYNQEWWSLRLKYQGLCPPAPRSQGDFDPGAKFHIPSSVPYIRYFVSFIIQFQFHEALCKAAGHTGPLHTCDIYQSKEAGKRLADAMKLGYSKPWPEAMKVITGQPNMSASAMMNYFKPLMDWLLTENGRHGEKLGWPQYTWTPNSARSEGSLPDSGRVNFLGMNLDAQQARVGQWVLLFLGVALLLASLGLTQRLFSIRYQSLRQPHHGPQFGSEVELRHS
Procedure, shortened: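 ACE kept constant while test compound (in 0.1% DMSO) and HHL substrate were both varied. Enzyme and compound were pre-incubated 10 min at 37℃, then HHL in 50 mM sodium borate with 500 mM NaCl, pH 8.3, was added for 60 min at 37℃. Stopped with 1 M HCl; hippuric acid extracted into ethyl acetate, dried, redissolved in water, A228. 0.1% DMSO control. Lineweaver-Burk plots, mean ± SD of three determinations.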

Q: Which Glycosidase inhibition mode [1] does the source give for `Oc1cc(O)cc(Oc2c(O)cc(O)c3c2Oc2c(O)cc(Oc4c(O)cc(Oc5c(O)cc(O)c6c5Oc5c(O)cc(O)cc5O6)cc4O)cc2O3)c1` [Dieckol, dieckol] here?
A: non-competitive inhibitor

Q: And the Cytotoxic effect (EAhy926 cells [2])?
A: no cytotoxic effect

Q: And the “Survival rate of cells” value (EAhy926 cells [2]; 24 h, all of the concentrations used)?
A: higher than 95%

Q: And the “Concentrations with inducible effect on the production of NO” value (EAhy926 cells [3])?
A: higher than 0.27 mM

Q: What about the ACE inhibition mode [4] of the same molecule?
A: non-competitive inhibitor
